The text below walks through data of ChEMBL document CHEMBL4368909, “Identification of Dihydrofuro[3,4- d]pyrimidine Derivatives as Novel HIV-1 Non-Nucleoside Reverse Transcriptase Inhibitors with Promising Antiviral Activities and Desirable Physicochemical Properties” (J Med Chem, 2019).

Data set [1] has as its system Human immunodeficiency virus 1. In words: Antiviral activity against wild type HIV1 3B infected in human MT4 cells assessed as reduction in virus-induced cytopathic effect after 5 days by MTT assay. It is filed as functional, organism-based. The settings on record: Human immunodeficiency virus 1, 3B, MT4, 120 h. On the technique in general: Damage to the host cells serves as the signal in cytopathic effect assays.

In data set [2] the test system is Human immunodeficiency virus 1. Nature of the data set: Antiviral activity against HIV1 harboring reverse transcriptase E138K mutant infected in human MT4 cells assessed as reduction in virus-induced cytopathic effect after 5 days by MTT assay. In kind it is functional, organism-based. The settings on record: Human immunodeficiency virus 1, MT4, 120 h.
The nature of data set [3]: Sub-acute toxicity in Kunming mouse assessed as alveolar hemorrhage at 50 mg/kg/day, po administered for 2 weeks by hematoxylin and eosin staining-based assay. It is filed as organism-based. The settings on record: in vivo, 336 h. In a few lines: (§1)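 Mice were dosed orally at 50 mg/kg/day for 2 weeks and observed for behavioural abnormalities during treatment. Organs were then examined by hematoxylin–eosin staining.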

Data set [4] in a line: Aqueous solubility of the compound in FASSIF by HPLC analysis. It is filed as physicochemical. The settings on record: simulated gi fluid. In a few lines: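 Solubility read by HPLC in fasted state simulated intestinal fluid (FaSSIF).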
Data set [5] is described as follows: Sub-acute toxicity in Kunming mouse assessed as proximal convoluted tubule edema in kidney at 50 mg/kg/day, po administered for 2 weeks by hematoxylin and eosin staining-based assay. It is filed as organism-based. The settings on record: in vivo, 336 h. In a few lines:
as §1

The test system of data set [6] is Human immunodeficiency virus 1. In words: Antiviral activity against HIV1 harboring reverse transcriptase F227L/V106A double mutant infected in human MT4 cells assessed as reduction in virus-induced cytopathic effect after 5 days by MTT assay. In kind it is functional, organism-based. The settings on record: Human immunodeficiency virus 1, MT4, 120 h.
Data set [7] concerns Human immunodeficiency virus 1. Nature of the data set: Antiviral activity against HIV1 RES056 infected in human MT4 cells assessed as reduction in virus-induced cytopathic effect after 5 days by MTT assay. It is filed as functional, organism-based. The settings on record: Human immunodeficiency virus 1, RES056, MT4, 120 h.
Data set [8] is described as follows: Sub-acute toxicity in Kunming mouse assessed as alveolar interstitial thickening at 50 mg/kg/day, po administered for 2 weeks by hematoxylin and eosin staining-based assay. In kind it is organism-based. The settings on record: in vivo, 336 h. In a few lines: as §1
Data set [9] deals with Human immunodeficiency virus 1. Nature of the data set: Antiviral activity against HIV1 harboring reverse transcriptase L100I mutant infected in human MT4 cells assessed as reduction in virus-induced cytopathic effect after 5 days by MTT assay. It is filed as functional, organism-based. The settings on record: Human immunodeficiency virus 1, MT4, 120 h.
Data set [10] in a line: Aqueous solubility of the compound at pH at 7.4 by HPLC analysis. It is filed as physicochemical. The settings on record: buffer, pH 7.4; read-out: solubility. In a few lines:
(§2)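 Aqueous solubility read by HPLC in buffer at pH 2.0, 7.0 or 7.4.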

Data set [11] deals with Human immunodeficiency virus 1. In words: Antiviral activity against HIV1 harboring reverse transcriptase Y181C mutant infected in human MT4 cells assessed as reduction in virus-induced cytopathic effect after 5 days by MTT assay. It is filed as functional, organism-based. The settings on record: Human immunodeficiency virus 1, MT4, 120 h.
A short description of data set [12]: Aqueous solubility of the compound at pH at 7 by HPLC analysis. It is filed as physicochemical. The settings on record: buffer, pH 7; read-out: solubility. In a few lines:
as §2

In brackets after ≈: the same amount, converted by molar mass.

Usually EC50 stands for the concentration at which the effect is half-maximal. As usually defined, the solubility is the concentration that dissolves in the medium under given conditions. Consider `Cc1cc(C#N)cc(C)c1Oc1nc(Nc2ccc(C#N)cc2)nc(N)c1Br` [ETRAVIRINE], for which the EC50 came out at 5.1 nM in data set [1]; 9.7 nM in [2]; 19.7 nM in data set [6]; 45.4 nM in [7]; 6 nM in data set [9]; 14.5 nM in [11]. In addition, the Activity entry in data set [3], in data set [5] and in [8] was “Toxic” in each case. Moreover, the values for the solubility in data set [4], in data set [10] and in data set [12] were 13.2 µg/mL (≈ 30.3 µM), < 1 µg/mL and < 1 µg/mL, respectively.
